Results published in ChEMBL document CHEMBL4680345, “Thioether-linked dihydropyrrol-2-one analogues as PqsR antagonists against antibiotic resistant Pseudomonas aeruginosa” (Bioorg Med Chem, 2021).
Active and inactive are the calls of the source. The calls are words filed in the database; no cut-off is given here.

Columns and labels:
[1] = system: Pseudomonas aeruginosa PAO1; assay: Inhibition of PqsR in Pseudomonas aeruginosa PAO1 harboring GFP fused pqsA at 125 ug/ml measured every 15 mins for 6 to 8 hrs by reporter assay relative to control; settings: dose 125.0 µg/ml, time 6-8 hrs
Procedure, shortened: (§1)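 PAO1 carrying PqsR-regulated pqsA promoter–gfp fusion; overnight culture in Mueller Hinton broth exposed to serially diluted compounds (40 mM DMSO stocks, diluted in medium) at 37 °C with intermittent shaking. GFP fluorescence and OD600 read every 15 min for at least 6–8 h; fluorescence normalised to OD600. Negative control: medium with 1.25% DMSO. Run in triplicate.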

[2] = system: Pseudomonas aeruginosa; assay: Antibiofilm activity against Pseudomonas aeruginosa ATCC 25619 assessed as decrease in bacterial co-aggregation at 150 to 400 uM measured […] by microscopic analysis (reference value: 23 %); type: functional; parameters: scale not given: the % may be the effect or the level left; settings: dose 150-400 µM
[3] = system: Pseudomonas aeruginosa; assay: Antibiofilm activity against Pseudomonas aeruginosa PAO1 assessed as decrease in bacterial co-aggregation at 150 to 400 uM measured after 24 hrs by phase contrast microscopic analysis; type: functional, organism-based; settings: dose 150-400 µM
Procedure, shortened: (§2)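 Overnight TSB cultures resuspended to OD600 0.1 ± 0.02 in TSB. Biofilms grown 24 h at 37 °C, 100 rpm with compound at 250 µM or DMSO control. Washed twice with PBS to remove loosely adhered cells. Imaged by phase contrast microscopy to assess biofilm morphology and aggregation.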

[4] = Inhibition of planktonic growth of Pseudomonas aeruginosa PAO1 up to 125 ug/ml incubated for 24 hrs; settings: dose <=125 µg/ml
Procedure, shortened: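 PAO1 at 5×10^5 CFU/mL in MHB. Compound added from 10 mg/mL DMSO stock, up to 125 µg/mL final. Incubated 24 h at 37 °C with intermittent agitation, OD600 read every 15 min. DMSO (1.25%) as control. One experiment per compound with three technical replicates.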

[5] = system: Pseudomonas aeruginosa; assay: Antibiofilm activity against Pseudomonas aeruginosa PAO1 assessed as reduction in biomass at 250 to 400 uM measured after 48 hrs by crystal violet staining based assay relative to control; type: functional; settings: dose 250-400 µM
Procedure, shortened: (§3)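 Biofilms started from TSB-grown cultures at OD600 0.1 ± 0.02 with compound (250 and 400 µM) or DMSO control. Incubated 48 h at 37 °C, 100 rpm, then washed with PBS. Stained with 0.1% (w/v) crystal violet for 1 h at 37 °C, 150 rpm, washed three times and dried. Dye dissolved in 80% ethanol and read at OD550. Biomass expressed as % decrease versus DMSO control, set at 100%.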

[6] = system: Pseudomonas aeruginosa; assay: Antibiofilm activity against Pseudomonas aeruginosa ATCC 25619 assessed as decrease in bacterial co-aggregation at 150 to 400 uM measured after 24 hrs by phase contrast microscopic analysis; type: functional, organism-based; settings: dose 150-400 µM; procedure, shortened: as §2
[7] = system: Pseudomonas aeruginosa; assay: Antibiofilm activity against Pseudomonas aeruginosa PAO1 assessed as decrease in bacterial co-aggregation at 150 to 400 uM measured […] by microscopic analysis (reference value: 26 %); type: functional; parameters: scale not given: the % may be the effect or the level left; settings: dose 150-400 µM
[8] = Inhibition of PqsR in Pseudomonas aeruginosa PAO1 harboring GFP fused pqsA measured every 15 mins for 6 to 8 hrs by reporter assay; procedure, shortened: as §1
[9] = system: Pseudomonas aeruginosa; assay: Antibiofilm activity against Pseudomonas aeruginosa ATCC 25619 assessed as reduction in biomass at 250 to 400 uM measured after 48 hrs by crystal violet staining based assay relative to control; type: functional; settings: dose 250-400 µM; procedure, shortened: as §3

| SMILES | inhibition [1] | further results |
| --- | --- | --- |
| O=C1C=C(c2ccccc2F)/C(=C/Sc2ccccc2)N1 | 42% |  |
| O=C1C=C(c2ccc(Cl)cc2)/C(=C/Sc2ccccn2)N1 | 18% |  |
| O=C1C=C(c2ccccc2F)/C(=C/Sc2ccccn2)N1 | 40% |  |
| CCCS/C=C1\NC(=O)C=C1c1ccc(Br)cc1 | 62% | Activity [2]: 11%; Activity [3]: Active; growth inhibition (GI) [4]: Non-Toxic; inhibition (INH) [5]: 20%; Activity [6]: Active; Activity [7]: 13%; IC50 [8]: 100 µM; inhibition (INH) [9]: 20% |
| O=C1C=C(c2ccc(Cl)cc2)/C(=C/Sc2ccccc2)N1 | 45% |  |
| O=C1C=C(c2ccccc2)/C(=C/Sc2ccccn2)N1 | 53% |  |
| O=C1C=C(c2ccccc2)/C(=C/Sc2ccc(Cl)cc2)N1 | 43% |  |
| O=C1C=C(c2ccc(F)cc2)/C(=C/Sc2ccccc2)N1 | 45% |  |
| O=C1C=C(c2ccc(Br)cc2)/C(=C/Sc2ccccn2)N1 | 20% |  |
| O=C1C=C(c2ccccc2F)/C(=C/Sc2ccc(Cl)cc2)N1 | 55% |  |
| O=C1C=C(c2ccc(F)cc2)/C(=C/Sc2ccccn2)N1 | 63% | Activity [2]: 11%; Activity [3]: Active; growth inhibition (GI) [4]: Non-Toxic; inhibition (INH) [5]: 20%; Activity [6]: Active; Activity [7]: 13%; IC50 [8]: 32 µM; inhibition (INH) [9]: 20% |
| O=C1C=C(c2cccc(F)c2)/C(=C/Sc2ccccn2)N1 | 47% |  |
| O=C1C=C(c2ccc(Br)cc2)/C(=C/Sc2ccc(Cl)cc2)N1 | 33% |  |
| CCCS/C=C1\NC(=O)C=C1c1ccccc1 | 20% |  |
| CCCS/C=C1\NC(=O)C=C1c1ccc(Cl)cc1 | 59% | IC50 [8]: 90 µM |
| CCCS/C=C1\NC(=O)C=C1c1ccccc1F | 7% |  |
| O=C1C=C(c2ccc(Cl)cc2)/C(=C/Sc2ccc(Cl)cc2)N1 | 36% |  |
| O=C1C=C(c2ccccc2)/C(=C/Sc2ccccc2)N1 | 52% |  |
| O=C1C=C(c2ccc(Br)cc2)/C(=C/Sc2ccccc2)N1 | 52% |  |
| O=C1C=C(c2ccc(F)cc2)/C(=C/Sc2ccc(Cl)cc2)N1 | 46% |  |
